The species entered for data set [1] is Homo sapiens. Briefly: Selectivity for human recombinant adenosine A2B receptor over human recombinant adenosine A1 receptor.
A further data set concerns the target T1, Adenosine receptor A2b (Homo sapiens, UniProt P29275).
T1 sequence (P29275 whole entry): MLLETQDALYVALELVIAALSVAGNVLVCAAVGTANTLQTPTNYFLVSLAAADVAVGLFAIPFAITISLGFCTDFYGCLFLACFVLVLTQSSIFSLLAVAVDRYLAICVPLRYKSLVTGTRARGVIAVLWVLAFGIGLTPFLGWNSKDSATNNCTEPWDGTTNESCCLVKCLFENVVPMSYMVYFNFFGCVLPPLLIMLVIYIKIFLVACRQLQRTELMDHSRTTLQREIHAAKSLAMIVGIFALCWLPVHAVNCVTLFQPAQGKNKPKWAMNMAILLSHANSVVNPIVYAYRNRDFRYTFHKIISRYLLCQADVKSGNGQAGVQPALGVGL
The data set can be described thus: Displacement of [3H]ZM-241385 from human recombinant adenosine A2B receptor expressed in HEK293 cells. The data set is classed as cell-based. In short, it runs like this: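 Membranes from HEK293 cells stably expressing human A2B receptor; competition with 10 nM radioligand, 50 µg membrane protein, in 50 mM Tris/1 mM EDTA with 1 U/mL adenosine deaminase, 25 °C for 90 min with gentle agitation; filtration, four ice-cold Tris/MgCl2 washes. Nonspecific binding defined with 10 µM unlabelled ligand; Ki calculated.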
Background: Displacement assays read how much labelled ligand stays bound in the presence of the test substance.

For another data set, the target named is T2, Adenosine receptor A1 (Homo sapiens, UniProt P30542).
T2 sequence (P30542 whole entry): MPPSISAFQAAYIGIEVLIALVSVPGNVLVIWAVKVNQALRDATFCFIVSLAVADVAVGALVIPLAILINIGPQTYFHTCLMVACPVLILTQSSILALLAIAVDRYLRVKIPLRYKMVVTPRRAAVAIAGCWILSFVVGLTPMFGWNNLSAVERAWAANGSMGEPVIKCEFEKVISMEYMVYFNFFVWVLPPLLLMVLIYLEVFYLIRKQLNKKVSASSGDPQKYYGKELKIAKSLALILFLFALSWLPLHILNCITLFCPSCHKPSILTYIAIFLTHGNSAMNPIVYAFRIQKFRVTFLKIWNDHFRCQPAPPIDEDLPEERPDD
The data set can be described thus: Displacement of [3H]CPX from human recombinant adenosine A1 receptor expressed in CHO cells. The data set is classed as cell-based. An outline of the steps:
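CHO cell membranes stably expressing human A1 receptor; 0.5 nM [3H]CPX competed with test compound in 50 mM Tris/1 mM EDTA plus 1 U/mL adenosine deaminase, 25 °C, 90 min, gentle agitation; filtration and four ice-cold Tris/MgCl2 washes. Nonspecific binding defined with 1 µM CPX; Ki values derived.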

The next data set deals with Adenosine receptor A2a (Homo sapiens, UniProt P29274). Briefly: Displacement of [3H]ZM-241385 from human recombinant adenosine A2A receptor expressed in HEK293 cells. The data set is classed as cell-based. An outline of the steps:
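Membranes from HEK293 cells stably expressing human A2A receptor; 2 nM radioligand competed in 50 mM Tris/1 mM EDTA with 1 U/mL adenosine deaminase for 90 min at 25 °C with agitation; filtration, four ice-cold Tris/MgCl2 washes. Nonspecific binding defined with 1 µM unlabelled ligand; Ki computed.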

The target in the next data set is T3, Adenosine receptor A3 (Homo sapiens, UniProt P0DMS8).
T3 sequence (P0DMS8 whole entry): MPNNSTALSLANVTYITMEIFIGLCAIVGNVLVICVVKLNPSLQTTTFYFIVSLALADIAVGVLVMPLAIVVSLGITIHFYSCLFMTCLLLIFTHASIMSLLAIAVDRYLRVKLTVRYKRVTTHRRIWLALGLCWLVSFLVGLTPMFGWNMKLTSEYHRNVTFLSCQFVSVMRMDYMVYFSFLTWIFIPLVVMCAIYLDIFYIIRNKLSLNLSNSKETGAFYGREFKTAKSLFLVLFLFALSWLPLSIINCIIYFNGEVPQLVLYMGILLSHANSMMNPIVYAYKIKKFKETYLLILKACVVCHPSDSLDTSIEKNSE
The data set can be described thus: Displacement of [125I]ABMECA from human recombinant adenosine A3 receptor expressed in CHO cells. The data set is classed as cell-based. An outline of the steps:
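Human A3 receptor stably expressed in CHO cells; membranes incubated with 0.1 nM 125I-AB-MECA and test compound in 50 mM Tris, 1 mM EDTA, 10 mM MgCl2 plus 1 U/mL adenosine deaminase, 25 °C, 90 min; filtration, four ice-cold washes. Nonspecific binding defined with 1 µM IB-MECA; Ki determined.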

For data set [2], the species on record is Homo sapiens. The data set can be described thus: Selectivity for human recombinant adenosine A2B receptor over human recombinant adenosine A2A receptor.
For data set [3], the species on record is Homo sapiens. Briefly: Selectivity for human recombinant adenosine A2B receptor over human recombinant adenosine A3 receptor.
A short description of data set [4]: Cmax in Sprague-Dawley rat at 2 mg/kg, po. The arrangement: dose 2 mg/kg, route oral. The data set is classed as ADME, organism-based. The following applies: in vivo.
Data set [5] in a line: Plasma concentration in Sprague-Dawley rat at 2 mg/kg, po after 4 hrs. The data set is classed as ADME, organism-based. The arrangement: dose 2 mg/kg, route oral.
Data set [6] is described as follows: Plasma concentration in Sprague-Dawley rat at 2 mg/kg, po after 6 hrs. The data set is classed as ADME, organism-based. The arrangement: dose 2 mg/kg, route oral.
Data set [7] in a line: AUC (0 to tlast) in Sprague-Dawley rat at 2 mg/kg, po. The data set is classed as ADME, organism-based. Also noted: dose 2 mg/kg, route oral. As to conditions: plasma.
Data set [8] is described as follows: Tmax in Sprague-Dawley rat at 2 mg/kg, po. As to conditions: in vivo. Also noted: dose 2 mg/kg, route oral. The data set is classed as ADME, organism-based.

Chain of Adenosine receptor A2a (P29274 whole entry): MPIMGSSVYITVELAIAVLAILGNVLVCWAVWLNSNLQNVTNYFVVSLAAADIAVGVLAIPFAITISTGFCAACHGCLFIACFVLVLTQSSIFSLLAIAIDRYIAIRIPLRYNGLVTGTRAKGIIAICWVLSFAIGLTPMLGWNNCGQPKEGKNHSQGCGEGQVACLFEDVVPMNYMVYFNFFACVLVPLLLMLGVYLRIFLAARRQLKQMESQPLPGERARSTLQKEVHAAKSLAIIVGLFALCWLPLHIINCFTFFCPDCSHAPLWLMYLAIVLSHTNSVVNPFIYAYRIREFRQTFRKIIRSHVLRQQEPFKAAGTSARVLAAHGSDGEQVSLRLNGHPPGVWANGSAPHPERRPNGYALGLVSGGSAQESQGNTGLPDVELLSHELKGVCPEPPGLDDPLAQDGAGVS

Turning to `CCCn1c(=O)c2[nH]c(-c3cnn(Cc4noc(-c5ccc(C(F)(F)F)cc5)n4)c3)nc2n(CC)c1=O`, the Ratio Ki in the data set filed under Homo sapiens [1] was over 250; in the data set listed under Homo sapiens [2], over 208; in the data set listed under Homo sapiens [3], over 375. Further, the Ki – broadly, a measure of affinity in units of concentration, obtained from inhibition or displacement – was 0.024 µM on Adenosine receptor A2b, over 6 µM at Adenosine receptor A1, over 5 µM on Adenosine receptor A2a and over 9 µM on Adenosine receptor A3. The highest level in [4] (Cmax) was 34.6 ng/mL. For the same compound, in data set [5], the concentration at 4 h was determined as 7.75 ng/mL. The same compound showed a concentration at 6 h in data set [6] of 17.3 ng/mL. Also, the AUC(0-t) (as a rule, the area under the concentration-time curve up to a stated or last time point) in data set [7] is 65.6 ng·h/mL. Besides, in data set [8], the Tmax (in general, the time from dosing to the highest level) came to 6 h.

Source of the values: ChEMBL document CHEMBL1145545, “Discovery of a novel A2B adenosine receptor antagonist as a clinical candidate for chronic inflammatory airway diseases” (J Med Chem, 2008).
